Common to all, as to format: ADME, organism-based
Series [1] can be described thus: AUC (0 to 24 hrs) in PBMC cellular compartment of HIV infected virological failure patient. Details: time < 24 hr. The following applies: human. Summed up:
(§1)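 PBMC drug levels, same once-daily saquinavir/ritonavir 1,200/100 mg regimen at steady state, same sampling times. PBMC were isolated from EDTA blood diluted 1:1 in PBS (pH 7.4) by Ficoll density centrifugation and washed twice in PBS. Pellet volume was taken as equal to its weight. Pellets were frozen at −70°C and assayed by HPLC-UV at 215 nm. Analysis was noncompartmental, with the terminal phase from the 12–24 h points.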

Series [2] can be described thus: Elimination half life in PBMC cellular compartment of HIV infected virological failure patient after 24 hrs. Conditions: human. In short, it runs like this:
as §1

The species entered for series [3] is Homo sapiens. Kind of series: Ratio of Cmax in PBMC cellular compartment to plasma in HIV infected virological failure patient. In short, it runs like this:
(§2)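 Steady-state study (≥1 month on once-daily saquinavir 1,200 mg + ritonavir 100 mg with two NRTIs). 24-h profile: blood drawn predose and at 2, 4, 6, 8, 12 and 24 h after supervised intake. Plasma was separated, and PBMC were isolated on a Ficoll gradient, weighed, and volume was taken as weight. Saquinavir was measured by HPLC-UV at 215 nm (LLOQ 40 ng/ml). Noncompartmental analysis was used, with terminal slope from the 12–24 h points. Ratio = intracellular/plasma.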

Series [4] can be described thus: Ratio of Cmin in PBMC cellular compartment to plasma in HIV infected virological failure patient. The following applies: human, read-out: Cmin_ratio. Summed up:
(§3)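 Trough (Cmin) saquinavir was sampled at steady state on once-daily 1,200/100 mg saquinavir/ritonavir, either as the 24-h point of the full profile or as a single sample 24 ± 0.5 h postdose. Plasma and Ficoll-isolated PBMC (volume from weight) were assayed by HPLC-UV at 215 nm (LLOQ 40 ng/ml). Ratio = intracellular/plasma concentration.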

A short description of series [5]: Ratio of AUC (0 to 24 hrs) in PBMC cellular compartment to plasma in HIV infected virological failure patient. Conditions: human, read-out: AUC_ratio. In short, it runs like this:
as §2

The species entered for series [6] is Homo sapiens. Kind of series: Ratio of elimination half life in PBMC cellular compartment to plasma in HIV infected virological failure patient. Summed up:
as §2

The nature of series [7]: Cmax in HIV infected patient plasma after 24 hrs. The following applies: human. In short, it runs like this: (§4)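 Plasma PK at steady state (≥1 month) in HIV patients on once-daily saquinavir 1,200 mg plus ritonavir 100 mg and two NRTIs. EDTA blood was drawn predose and at 2, 4, 6, 8, 12 and 24 h after supervised intake, or as a single 24 ± 0.5 h trough. Plasma was stored at −70°C and assayed by HPLC-UV at 215 nm (LLOQ 40 ng/ml). Parameters were noncompartmental, with the terminal slope from the 12–24 h points.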

Series [8] is described as follows: Cmin in HIV infected patient plasma after 24 hrs. The following applies: human, read-out: Cmin. Summed up:
as §4

Series [9] is described as follows: AUC (0 to 24 hrs) in HIV infected patient plasma after 24 hrs. Set-up: time < 24 hr. Conditions: human. Summed up: as §4
Series [10] in a line: Elimination half life in HIV infected patient plasma after 24 hrs. The following applies: human. Summed up: as §4
Series [11] in a line: Cmax in PBMC cellular compartment of HIV infected virological failure patient after 24 hrs. The following applies: human. Summed up: as §1
The nature of series [12]: Cmin in PBMC cellular compartment of HIV infected virological failure patient after 24 hrs. The following applies: human, read-out: Cmin. Summed up:
as §1

Series [13] can be described thus: AUC (0 to 24 hrs) in PBMC cellular compartment of HIV infected patient after 24 hrs. Conditions: human. Set-up: time < 24 hr. In short, it runs like this: as §1
Series [14] can be described thus: Elimination half life in PBMC cellular compartment of HIV infected patient after 24 hrs. The following applies: human. In short, it runs like this:
as §1

The species entered for series [15] is Homo sapiens. The series is described as follows: Ratio of Cmax in PBMC cellular compartment to plasma in HIV infected patient. In short, it runs like this: as §2
Series [16] in a line: Ratio of Cmin in PBMC cellular compartment to plasma in HIV infected patient. Conditions: human, read-out: Cmin_ratio. Summed up: as §3
Series [17] is described as follows: Ratio of AUC (0 to 24 hrs) in PBMC cellular compartment to plasma in HIV infected patient. Conditions: human, read-out: AUC_ratio. In short, it runs like this:
as §2

The species named for series [18] is Homo sapiens. The series is described as follows: Ratio of elimination half life in PBMC cellular compartment to plasma in HIV infected patient. Summed up:
as §2

A short description of series [19]: Cmax in HIV infected virological failure patient plasma after 24 hrs. The following applies: human. In short, it runs like this:
as §4

Series [20] can be described thus: Cmin in HIV infected virological failure patient plasma after 24 hrs. Conditions: human, read-out: Cmin. In short, it runs like this: as §4
Series [21] is described as follows: AUC (0 to 24 hrs) in HIV infected virological failure patient plasma. Set-up: time < 24 hr. Conditions: human. Summed up: as §2
The nature of series [22]: Elimination half life in HIV infected virological failure patient plasma after 24 hrs. Conditions: human. Summed up: as §4
Where [23] appears, read: in the assay text read “HIV infected patient” for “HIV infected virological failure patient”.

`CC(C)(C)NC(=O)[C@@H]1C[C@@H]2CCCC[C@@H]2CN1C[C@@H](O)[C@H](Cc1ccccc1)NC(=O)[C@H](CC(N)=O)NC(=O)c1ccc2ccccc2n1` [SAQUINAVIR]: the AUC(0-t) at 24 h worked out at 132000 ng·h/mL in series [1], 34300 ng·h/mL in series [9], 99500 ng·h/mL in series [13] and 35300 ng·h/mL in series [21]. Moreover, the half-life in series [2] is 10.9 h; in [10], 8.25 h; in series [14], 12.5 h; in [22] it was 8.51 h. Also, the Cmax_ratio in the series filed under Homo sapiens [3] was 4.46 (null); in the series listed under Homo sapiens [15], 2.75 (null). In addition, the Kp stood at 3.01 in [4], 3.53 in series [5], 2.39 in [16] and 2.75 in series [17]. Moreover, the t1/2_ratio in the series listed under Homo sapiens [6] and in the series filed under Homo sapiens [18] was 1.5 throughout. The Cmax in [7] is 3670 ng/mL; in series [11] it was 15200 ng/mL; in [11] (setting [23]), 10100 ng/mL; in series [19] it was 3320 ng/mL. In addition, the concentration at 24 h in [8] worked out at 431 ng/mL; in series [12] (setting [23]), 996 ng/mL; in series [12], 1220 ng/mL; in [20], 384 ng/mL.

The AUC(0-t) is exposure summed from dosing to a finite time, without extrapolation to infinity. Usually half-life stands for how long it takes for the measured level to halve. As a reminder, the Cmax is the maximum level reached in the sampled fluid or tissue.

The record behind these values is ChEMBL document CHEMBL1143814, “Clinical and pharmacokinetic data support once-daily low-dose boosted saquinavir (1,200 milligrams saquinavir with 100 milligrams ritonavir) in treatment-naive or limited protease inhibitor-experienced human immunodeficiency virus-infected patients” (Antimicrob Agents Chemother, 2007).
